According to ChEMBL document CHEMBL5500359, “Identification of a new bisindolinone arresting IGROV1 cells proliferation” (Eur J Med Chem, 2024):
Activity calls are given as the source filed them. The rule behind the calls is not given here.

What was measured:
[1] = Upregulation of histone H2/H3 acetylation in human IGROV-1 cells incubated for 6 hrs by Western blot analysis relative to control; format: functional
Procedure, shortened: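 IGROV1 seeded 1.5×10^4 cells/cm², after 48 h exposed 6 h to 5 μM final; histones acid-extracted (0.4 N H2SO4) from nuclei isolated with 10 mM butyrate washes, acetone-precipitated, 15% SDS-PAGE, blotted with anti-acetyl-lysine; densitometry normalized to histone H1, percent of vehicle, mean ± SD of three experiments.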

[2] = tested on: IGROV-1; experiment: Downregulation of ITAG5 mRNA level in human IGROV-1 cells at 5 uM incubated for 6 hrs by RT-PCR analysis; format: functional, cell-based
Procedure, shortened: (§1)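 IGROV1 given 5 μM versus vehicle; RNA extracted by spin column, reverse transcribed, CCND1, CDKN1A and ITAG5 transcripts quantified by qRT-PCR as fold change versus vehicle; at least triplicate, Student's t-test, p<0.05.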

[3] = tested on: IGROV-1; experiment: Downregulation of ITAG5 level in human IGROV-1 cells at 5 uM incubated for 6 hrs by Western blot analysis; format: functional, cell-based
Procedure, shortened: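 IGROV1 exposed to 5 μM; RIPA lysates at 4 °C, protein quantified, SDS-PAGE (12.5% or 7.5%), nitrocellulose blot probed overnight at 4 °C for cyclin D1 or α5 integrin subunit; densitometry normalized to α-tubulin, percent of vehicle, mean ± SD of three experiments.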

[4] = tested on: Panel NCI-60 (60 carcinoma cell lines); experiment: Cell growth inhibition of human Panel NCI-60 (60 carcinoma cell lines) incubated for 48 hrs by SRB assay; format: functional
Procedure, shortened: (§2)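 NCI-60 five-concentration screen: lines seeded 5×10^3–4×10^4 cells/well depending on line; compound diluted in fresh medium at scalar concentrations 0–100 or 0–1000 μM; 48 h exposure, in situ fixation, sulforhodamine B protein staining, optical density read; GI50, TGI and LC50 per NCI procedures; panel mean = mean graph midpoint.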

[5] = Cytotoxicity against human Leukemia cancer cells incubated for 48 hrs by SRB assay; format: functional; conditions: Leukemia cell, read-out: LC50 (the source's name)
Procedure, shortened: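 NCI DTP five-concentration screen. Cells were seeded at 5 × 10³–4 × 10⁴ cells/well, depending on the line. Compounds were diluted in fresh medium and added at scalar concentrations over 0–1000 µM or 0–100 µM. After 48 h the cells were fixed in situ, stained with sulforhodamine B, and optical density was read. GI50, TGI and LC50 were derived by NCI procedures, and the panel mean is the mean graph midpoint.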

[6] = tested on: HDFa (Homo sapiens); experiment: Antiproliferative activity against human HDFa cells assessed as doubling time at 5 uM measured after 48 hrs (reference value: 35 hrs)
[7] = tested on: IGROV-1; experiment: Effect on p21 level in human IGROV-1 cells at 5 uM incubated for 6 hrs by Western blot analysis; format: functional, cell-based
[8] = Cytotoxicity against human HDFa cells assessed as reduction in cell viability incubated for 24 hrs by MTT assay; format: toxicity, cell-based
Procedure, shortened: (§3)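 IGROV1 and HDFa in RPMI 1640 + 10% FCS, 2 mM glutamine, 37 °C, 5% CO2; seeded 1.5×10^4/well, after 24 h exposed 24 h to 0.010–500 μM (DMSO ≤0.1%). MTT 0.2 mg/mL in PBS 2 h at 37 °C, absorbance 570 nm; IC50 from dose-response, three independent experiments each in triplicate; SI = HDFa IC50/IGROV1 IC50.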

[9] = tested on: IGROV-1; experiment: Anti-motility activity in human IGROV-1 cells assessed as decrease in cell velocity at 5 uM incubated for 24 hrs; format: functional, cell-based
Procedure, shortened: (§4)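 Livecyte quantitative phase imaging, label-free single-cell tracking; IGROV1 seeded 4×10^3/well, treated after 24 h with 5 μM in six replicates; frames every 60 min for 2 days, 10× objective, 37 °C, 5% CO2. Each cell tracked for displacement, instantaneous velocity and directionality.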

[10] = tested on: IGROV-1; experiment: Cytotoxicity against human IGROV-1 cells assessed as reduction in cell viability incubated for 24 hrs by MTT assay; format: functional, cell-based; conditions: IGROV-1, 24 h; procedure, shortened: as §3
[11] = tested on: IGROV-1; experiment: Effect on p21 mRNA level in human IGROV-1 cells at 5 uM incubated for 6 hrs by RT-PCR analysis; format: functional, cell-based; procedure, shortened: as §1
[12] = tested on: IGROV-1; experiment: Anti-motility activity in human IGROV-1 cells assessed as decrease in cell displacement at 5 uM incubated for 24 hrs; format: functional, cell-based; procedure, shortened: as §4
[13] = tested on: Ovarian cancer cell line; experiment: Cytotoxicity against human Ovarian cancer cells incubated for 48 hrs by SRB assay; format: functional; procedure, shortened: as §2
[14] = tested on: Breast cancer cell line; experiment: Cytotoxicity against human Breast cancer cells incubated for 48 hrs by SRB assay; format: functional; procedure, shortened: as §2
[15] = tested on: Colon carcinoma cell; experiment: Cytotoxicity against human Colon carcinoma cells incubated for 48 hrs by SRB assay; format: functional; procedure, shortened: as §2
[16] = Cytostatic activity against human Leukemia cancer cells incubated for 48 hrs by SRB assay; format: functional, Leukemia cell; procedure, shortened: as §2
[17] = tested on: IGROV-1; experiment: Downregulation of CCND1 level in human IGROV-1 cells at 5 uM pretreated for 24 hrs followed by UV exposure for 6 hrs by Western blot analysis; format: functional, cell-based; conditions: time 30.0 hrs
Procedure, shortened: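 IGROV1 pretreated 24 h with 5 μM, then UV-irradiated with a 7.5 W lamp for 3 min; UV alone as positive control. Cyclin D1 and RAD51 by RIPA-lysate Western blot normalized to α-tubulin; γH2AX by acid-extracted histone blot normalized to H1; percent of vehicle, mean ± SD, three experiments.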

[18] = tested on: IGROV-1; experiment: Downregulation of RAD51 mRNA level in human IGROV-1 cells at 5 uM pretreated for 24 hrs followed by UV exposure for 6 hrs by qRT-PCR analysis; format: functional, cell-based; conditions: time 30.0 hrs
Procedure, shortened: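 IGROV1 pretreated 24 h with 5 μM then UV-irradiated (7.5 W lamp, 3 min); CCND1 and RAD51 mRNA by qRT-PCR after column RNA extraction and reverse transcription, fold change versus vehicle; at least triplicate, Student's t-test.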

[19] = tested on: IGROV-1; experiment: Induction of cell cycle arrest in human IGROV-1 cells assessed as decrease in cell accumulation at G2/M phase at 5 uM incubated for 24 hrs by PI staining based flow cytometry relative to control; format: functional; parameters: scale not given: the % may be the effect or the level left
Procedure, shortened: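 IGROV1 plated 2×10^4 cells/cm², after 24 h given 5 μM for 24 h; cells detached, PBS-washed, stained 30 min at room temperature in dark with 50 μg/mL propidium iodide, 10 μg/mL RNase, 0.01% Igepal, 0.1% sodium citrate; DNA content by flow cytometry, phase percentages versus untreated.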

## CC(C)(C)c1cc(/C=C2/C(=O)Nc3cc(Cl)ccc32)c(O)c(/C=C2/C(=O)Nc3cc(Cl)ccc32)c1
[1]
  Activity: 55.2%
[2]
  Activity: Active
[3]
  Activity: Active
[4]
  GI50: 3.02 µM
[5]
  CC50: 97.7 µM
[6]
  Time: 56 h
[7]
  Activity: inactive
[8]
  IC50 at 24 h: 21.9 µM
[9]
  Activity: Active
[10]
  IC50: 6.06 µM
[11]
  Activity: inactive
[12]
  Activity: Active
[13]
  GI: 30.9 µM
[14]
  GI: 48.98 µM
[15]
  GI: 37.15 µM
[16]
  GI: 18.62 µM
[17]
  Activity: Active
[18]
  Activity: Active
[19]
  Activity: 11.9%
